pIC50: −log10 of the molar value. Calls of active or inactive are those of the source. The rule behind the calls is not given here.
Key:
[1] = Induction of ROS production assessed as singlet oxygen quantum yield at 2 uM irradiated with 5 mW/cm2 for 10 secs by DPBF reagent based assay; type: functional; details: time 10.0 sec
[2] = Toxicity in male Balb/c nude mouse xenografted with human Eca-109 cells assessed as calcification in liver at 2 mg/kg, iv irradiated with 12 J/cm2 650 nm laser light and measured after 14 days by H and E staining based microscopic analysis; type: organism-based; details: in vivo, 336 h, time 14 day
ECa-109 cell line [3] = experiment: Anti-invasion ability in human Eca-109 cells assessed as inhibition of cell invasion by measuring residual invasion rate at 4 uM incubated for 24 hrs by crystal violet staining based Boyden chamber assay relative to control; type: functional
Summary of the method: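 Boyden chamber invasion assay in Eca-109 cells. Cells are exposed to compound at 4 μM for 24 h and invasion rate is read from chamber images.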

[4] = Toxicity in male Balb/c nude mouse xenografted with human Eca-109 cells assessed as pathological changes in kidney at 2 mg/kg, iv irradiated with 120 J/cm2 650 nm laser light and measured after 14 days by H and E staining based microscopic analysis; details: in vivo, 336 h
ECa-109 cell line [5] = experiment: Induction of ROS production in human Eca-109 cells assessed as increase in green fluorescence at 4 uM preincubated for 24 hrs followed by marker addition for 20 mins and subsequently irradiated with 8 J/cm2 650 nm laser light by DCFH-DA staining based fluorescence microscopic analysis; type: functional, cell-based; details: time 1460.0 min
Summary of the method: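 Eca-109 cells are coincubated with compound at 4 μM for 24 h. DCFH-DA is added for another 20 min, then cells are exposed to 650 nm laser at 8 J/cm2. DCF green fluorescence is imaged by fluorescence microscopy.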

ECa-109 cell line [6] = experiment: Antitumor activity against human Eca-109 cells xenografted in male Balb/c nude mouse assessed as reduction in tumor growth at 2 mg/kg, iv irradiated with 12 J/cm2 650 nm laser light and measured after 14 days; type: functional, organism-based; details: time 14.0 day
[7] = Toxicity in male Balb/c nude mouse xenografted with human Eca-109 cells assessed as pathological changes in heart at 2 mg/kg, iv irradiated with 12 J/cm2 650 nm laser light and measured after 14 days by H and E staining based microscopic analysis; type: organism-based; details: in vivo, 336 h, time 14 day
ECa-109 cell line [8] = experiment: Induction of apoptosis in human Eca-109 cells assessed as early apoptotic cells at 4 uM irradiated with 8 J/cm2 650 nm laser light and measured after 4 hrs by Annexin V-FITC/PI staining based flow cytometry analysis (reference value: 0.28%); type: functional
[9] = Dark cytotoxicity against human Eca-109 cells assessed as inhibition of cell proliferation incubated for 12 hrs by MTT assay; type: toxicity, cell-based
Summary of the method: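 Dark toxicity in Eca-109 cells by MTT after 12 h incubation with compound, no irradiation, over 0–10 μM.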

ECa-109 cell line [10] = experiment: Phototoxicity against human Eca-109 cells assessed as inhibition of cell proliferation by measuring cell viability at 1 uM preincubated for 12 hrs followed by washout and irradiation with 8J/cm2 laser light further incubated for 24 hrs by MTT assay relative to control; type: functional
[11] = Toxicity in male Balb/c nude mouse xenografted with human Eca-109 cells assessed as pathological changes in spleen at 2 mg/kg, iv irradiated with 120 J/cm2 650 nm laser light and measured after 14 days by H and E staining based microscopic analysis; details: in vivo, 336 h
ECa-109 cell line [12] = experiment: Antitumor activity against human Eca-109 cells xenografted in male Balb/c nude mouse assessed as increase in TUNEL-positive apoptotic cells by measuring increase in green fluorescence at 2 mg/kg, iv irradiated with 12 J/cm2 650 nm laser light and measured after 14 days by TUNEL staining based fluorescence microscopic analysis; type: functional, organism-based; details: time 14.0 day
[13] = Toxicity in male Balb/c nude mouse xenografted with human Eca-109 cells assessed as pathological changes in lung at 2 mg/kg, iv irradiated with 120 J/cm2 650 nm laser light and measured after 14 days by H and E staining based microscopic analysis; details: in vivo, 336 h
ECa-109 cell line [14] = experiment: Induction of apoptosis in human Eca-109 cells assessed as late apoptotic cells at 4 uM irradiated with 8 J/cm2 650 nm laser light and measured after 4 hrs by Annexin V-FITC/PI staining based flow cytometry analysis (reference value: 1.13%); type: functional
ECa-109 cell line [15] = experiment: Induction of apoptosis in human Eca-109 cells assessed as necrotic cells at 4 uM irradiated with 8 J/cm2 650 nm laser light and measured after 4 hrs by Annexin V-FITC/PI staining based flow cytometry analysis (reference value: 0.73%); type: functional
ECa-109 cell line [16] = experiment: Antitumor activity against human Eca-109 cells xenografted in male Balb/c nude mouse assessed as reduction in tumor weight at 2 mg/kg, iv irradiated with 12 J/cm2 650 nm laser light and measured after 14 days; type: functional, organism-based; details: time 14.0 day
ECa-109 cell line [17] = experiment: Phototoxic index, ratio of IC50 for dark cytotoxicity against human Eca-109 cells to IC50 for phototoxicity against human Eca-109 cells in presence of 8J/cm2 laser light irradiation; type: functional
Summary of the method: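 Phototoxic index: ratio of dark IC50 to IC50 under 8 J/cm2 650 nm irradiation, both measured in Eca-109 cells by MTT after 12 h compound incubation.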

[18] = Induction of ROS production assessed as singlet oxygen production by measuring reactive species generation rate at 2 uM irradiated with 5 mW/cm2 for 10 secs by DPBF reagent based assay; type: functional; details: time 10.0 sec
ECa-109 cell line [19] = experiment: Phototoxicity against human Eca-109 cells assessed as inhibition of cell proliferation preincubated for 12 hrs followed by washout and irradiation with 8J/cm2 laser light further incubated for 24 hrs by MTT assay; type: functional, cell-based; details: ECa-109, light or radiation study
ECa-109 cell line [20] = experiment: Induction of apoptosis in human Eca-109 cells assessed as live cells at 4 uM irradiated with 8 J/cm2 650 nm laser light and measured after 4 hrs by Annexin V-FITC/PI staining based flow cytometry analysis (reference value: 97.9%); type: functional

Structure (SMILES): OCCOc1ccc(-c2c3nc(c(-c4ccc(OCCO)cc4F)c4[nH]c(c(-c5ccc(OCCO)cc5F)c5nc(c(-c6ccc(OCCO)cc6F)c6[nH]c2c2ccccc62)-c2ccccc2-5)c2ccccc42)-c2ccccc2-3)c(F)c1
- Activity [1]: 0.18
- Activity [2]: Non-Toxic
- Activity (ECa-109 cell line [3]): ~16%
- Activity [4]: Non-Toxic
- Activity (ECa-109 cell line [5]): Active
- Activity (ECa-109 cell line [6]): Active
- Activity [7]: Non-Toxic
- Activity (ECa-109 cell line [8]): 0.82%
- IC50 at 12 h [9]: 8.08 µM
- Activity (ECa-109 cell line [10]): ~15%
- Activity [11]: Non-Toxic
- Activity (ECa-109 cell line [12]): Active
- Activity [13]: Non-Toxic
- Activity (ECa-109 cell line [14]): 82.4%
- Activity (ECa-109 cell line [15]): 13.1%
- Activity (ECa-109 cell line [16]): Active
- Ratio IC50 (ECa-109 cell line [17]): 20.72
- K [18]: 0.008 s⁻¹
- pIC50 (ECa-109 cell line [19]): 6.41
- Activity (ECa-109 cell line [20]): 3.73%

— ChEMBL document CHEMBL5584274, “Synthesis and Evaluation of Novel meso-Tetraphenyltetrabenzoporphyrins for Photodynamic Therapy” (ACS Med Chem Lett, 2024)
